Active and inactive are the calls of the source. The rule behind the calls is not given here.
Experiments:
[1] = molecular target: T1, Vascular endothelial growth factor receptor 2 (Homo sapiens, UniProt P35968); test: Inhibition of recombinant human N-terminal GST-tagged VEGFR2 (D807 to V1356 residues) expressed in sf9 cells assessed as equivalents of test compound required to show 50% inhibition using Poly(Glu,Tyr) 4:1 as substrate after 60 mins in presence of [gamma33P]-ATP by scintillation counting method
In short: (§1)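 Radiometric 33PanQinase assay using recombinant human kinases from Sf9 or E. coli, purified by affinity chromatography. ATP at the apparent Km, plus [γ-33P]-ATP. Compound tested at 1−10 000 nM, 1% DMSO. Incubated 60 min at 30 °C, stopped with 2% H3PO4, 33Pi incorporation counted by scintillation.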

[2] = molecular target: T2, Tyrosine-protein kinase ABL2 (Homo sapiens, UniProt P42684); test: Inhibition of recombinant human N-terminal GST/His6-tagged ABL2 (M1 to P650 residues) expressed in sf9 cells assessed as equivalents of test compound required to show 50% inhibition using Poly(Glu,Tyr) 4:1 as substrate after 60 mins in presence of [gamma33P]-ATP by scintillation counting method; in short: as §1
T2 sequence (P42684 whole entry, the tested form may be a part): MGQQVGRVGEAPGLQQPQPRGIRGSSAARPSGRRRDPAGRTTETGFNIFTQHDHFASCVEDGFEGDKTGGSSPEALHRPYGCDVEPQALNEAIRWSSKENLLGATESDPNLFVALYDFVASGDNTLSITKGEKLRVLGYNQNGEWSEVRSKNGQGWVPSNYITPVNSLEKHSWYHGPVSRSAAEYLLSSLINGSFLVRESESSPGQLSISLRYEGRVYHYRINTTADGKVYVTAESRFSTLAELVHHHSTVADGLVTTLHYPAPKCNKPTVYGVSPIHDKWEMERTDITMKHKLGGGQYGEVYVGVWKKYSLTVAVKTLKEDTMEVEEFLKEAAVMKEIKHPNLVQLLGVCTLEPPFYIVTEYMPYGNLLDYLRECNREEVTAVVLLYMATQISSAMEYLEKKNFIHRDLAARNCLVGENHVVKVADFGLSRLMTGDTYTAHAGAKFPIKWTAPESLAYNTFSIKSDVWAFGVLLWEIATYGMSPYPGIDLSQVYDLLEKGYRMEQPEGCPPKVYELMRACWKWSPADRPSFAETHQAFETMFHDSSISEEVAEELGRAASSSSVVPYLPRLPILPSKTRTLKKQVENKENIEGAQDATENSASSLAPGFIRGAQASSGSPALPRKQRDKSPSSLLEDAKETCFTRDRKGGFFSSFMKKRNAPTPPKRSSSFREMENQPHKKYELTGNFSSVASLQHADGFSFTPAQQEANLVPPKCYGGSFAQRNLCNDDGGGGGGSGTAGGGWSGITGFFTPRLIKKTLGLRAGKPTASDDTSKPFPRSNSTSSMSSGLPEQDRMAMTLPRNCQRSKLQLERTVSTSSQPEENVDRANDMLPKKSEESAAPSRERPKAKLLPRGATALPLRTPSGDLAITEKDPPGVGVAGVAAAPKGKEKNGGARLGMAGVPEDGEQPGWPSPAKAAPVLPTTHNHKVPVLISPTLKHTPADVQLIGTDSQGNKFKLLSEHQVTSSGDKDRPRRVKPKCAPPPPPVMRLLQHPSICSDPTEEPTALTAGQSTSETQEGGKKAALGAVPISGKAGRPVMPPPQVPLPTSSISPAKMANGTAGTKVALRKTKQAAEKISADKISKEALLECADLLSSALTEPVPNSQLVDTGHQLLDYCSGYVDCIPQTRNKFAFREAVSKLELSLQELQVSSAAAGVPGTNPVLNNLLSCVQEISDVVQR

[3] = Selectivity index, ratio of IC50 for human PBMC to IC50 for human A549 cells; assay type: toxicity; details: PBMC versus A549 cells, read-out: Ratio IC50
In short: (§2)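 Selectivity index calculated as MTT IC50 in PBMC divided by MTT IC50 in the cancer line. Both values come from the 24 h MTT viability assay.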

MIA PaCa-2 [4] = test: Cytotoxicity against human MIAPaCa2 cells assessed as reduction in cell viability after 24 hrs by MTT assay; assay type: functional, cell-based; details: MIA PaCa-2, 24 h
In short: (§3)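 Cancer lines or PBMC from healthy human donors seeded in 96-well plates. Exposed to various compound concentrations for 24 h at 37 °C, 5% CO2. MTT solution (5 mg/mL) then added and incubated 2 h more. IC50 obtained by nonlinear regression. Mean ± SD of three independent experiments.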

A549 [5] = test: Cytotoxicity against human A549 cells assessed as reduction in cell viability after 24 hrs by MTT assay; assay type: functional, cell-based; details: A549, 24 h; in short: as §3
ADR5000 cell line [6] = test: Cytotoxicity against human CEM/ADR5000 cells assessed as reduction in cell viability after 24 hrs by MTT assay; assay type: functional, cell-based; details: ADR5000, 24 h; in short: as §3
[7] = molecular target: T3, Mast/stem cell growth factor receptor Kit (Homo sapiens, UniProt P10721); test: Inhibition of recombinant human N-terminal GST/His6-tagged c-KIT (T544 to V976 residues) expressed in sf9 cells using Poly(Glu,Tyr) 4:1 as substrate after 60 mins in presence of [gamma33P]-ATP by scintillation counting method; in short: as §1
T3 sequence (P10721 whole entry, the tested form may be a part): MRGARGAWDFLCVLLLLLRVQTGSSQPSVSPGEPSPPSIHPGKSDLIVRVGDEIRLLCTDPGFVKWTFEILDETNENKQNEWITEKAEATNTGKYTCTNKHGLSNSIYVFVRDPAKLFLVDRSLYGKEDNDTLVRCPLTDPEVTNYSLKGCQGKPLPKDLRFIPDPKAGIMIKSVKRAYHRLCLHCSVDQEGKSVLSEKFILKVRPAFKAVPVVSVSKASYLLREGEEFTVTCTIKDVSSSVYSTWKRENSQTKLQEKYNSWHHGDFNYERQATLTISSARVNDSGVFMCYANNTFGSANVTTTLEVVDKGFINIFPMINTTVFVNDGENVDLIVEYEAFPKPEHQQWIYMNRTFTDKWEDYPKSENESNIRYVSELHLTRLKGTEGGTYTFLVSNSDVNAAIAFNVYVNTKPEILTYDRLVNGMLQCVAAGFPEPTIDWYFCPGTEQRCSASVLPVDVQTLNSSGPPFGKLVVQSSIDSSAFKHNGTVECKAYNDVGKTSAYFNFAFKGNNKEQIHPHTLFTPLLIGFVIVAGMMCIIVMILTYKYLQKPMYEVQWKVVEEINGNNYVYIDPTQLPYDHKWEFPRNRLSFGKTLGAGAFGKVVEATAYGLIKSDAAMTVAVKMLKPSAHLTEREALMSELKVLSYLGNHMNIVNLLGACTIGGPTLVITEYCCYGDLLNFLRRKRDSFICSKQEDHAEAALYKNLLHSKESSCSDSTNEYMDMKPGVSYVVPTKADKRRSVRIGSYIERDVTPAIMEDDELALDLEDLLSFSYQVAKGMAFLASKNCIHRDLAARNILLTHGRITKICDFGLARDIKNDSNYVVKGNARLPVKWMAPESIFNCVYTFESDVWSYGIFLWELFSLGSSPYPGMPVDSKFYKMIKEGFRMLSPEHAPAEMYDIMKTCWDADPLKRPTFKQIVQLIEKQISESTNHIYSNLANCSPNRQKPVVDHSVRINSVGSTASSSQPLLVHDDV

PBMC = test: Cytotoxicity against human PBMC assessed as reduction in cell viability after 24 hrs by MTT assay; assay type: cell-based; in short: as §3
[8] = Selectivity index, ratio of IC50 for human PBMC to IC50 for human CCRF-CEM cells; assay type: toxicity; details: PBMC versus CCRF-CEM cells, read-out: Ratio IC50; in short: as §2
[9] = molecular target: T2, Tyrosine-protein kinase ABL2; test: Inhibition of recombinant human N-terminal GST/His6-tagged ABL2 (M1 to P650 residues) expressed in sf9 cells using Poly(Glu,Tyr) 4:1 as substrate after 60 mins in presence of [gamma33P]-ATP by scintillation counting method; in short: as §1
[10] = molecular target: T4, Vascular endothelial growth factor receptor 3 (Homo sapiens, UniProt P35916); test: Inhibition of recombinant human N-terminal GST/His6-tagged VEGFR3 (N799 to R1298 residues) expressed in sf9 cells using Poly(Glu,Tyr) 4:1 as substrate after 60 mins in presence of [gamma33P]-ATP by scintillation counting method; in short: as §1
T4 sequence (P35916 whole entry, the tested form may be a part): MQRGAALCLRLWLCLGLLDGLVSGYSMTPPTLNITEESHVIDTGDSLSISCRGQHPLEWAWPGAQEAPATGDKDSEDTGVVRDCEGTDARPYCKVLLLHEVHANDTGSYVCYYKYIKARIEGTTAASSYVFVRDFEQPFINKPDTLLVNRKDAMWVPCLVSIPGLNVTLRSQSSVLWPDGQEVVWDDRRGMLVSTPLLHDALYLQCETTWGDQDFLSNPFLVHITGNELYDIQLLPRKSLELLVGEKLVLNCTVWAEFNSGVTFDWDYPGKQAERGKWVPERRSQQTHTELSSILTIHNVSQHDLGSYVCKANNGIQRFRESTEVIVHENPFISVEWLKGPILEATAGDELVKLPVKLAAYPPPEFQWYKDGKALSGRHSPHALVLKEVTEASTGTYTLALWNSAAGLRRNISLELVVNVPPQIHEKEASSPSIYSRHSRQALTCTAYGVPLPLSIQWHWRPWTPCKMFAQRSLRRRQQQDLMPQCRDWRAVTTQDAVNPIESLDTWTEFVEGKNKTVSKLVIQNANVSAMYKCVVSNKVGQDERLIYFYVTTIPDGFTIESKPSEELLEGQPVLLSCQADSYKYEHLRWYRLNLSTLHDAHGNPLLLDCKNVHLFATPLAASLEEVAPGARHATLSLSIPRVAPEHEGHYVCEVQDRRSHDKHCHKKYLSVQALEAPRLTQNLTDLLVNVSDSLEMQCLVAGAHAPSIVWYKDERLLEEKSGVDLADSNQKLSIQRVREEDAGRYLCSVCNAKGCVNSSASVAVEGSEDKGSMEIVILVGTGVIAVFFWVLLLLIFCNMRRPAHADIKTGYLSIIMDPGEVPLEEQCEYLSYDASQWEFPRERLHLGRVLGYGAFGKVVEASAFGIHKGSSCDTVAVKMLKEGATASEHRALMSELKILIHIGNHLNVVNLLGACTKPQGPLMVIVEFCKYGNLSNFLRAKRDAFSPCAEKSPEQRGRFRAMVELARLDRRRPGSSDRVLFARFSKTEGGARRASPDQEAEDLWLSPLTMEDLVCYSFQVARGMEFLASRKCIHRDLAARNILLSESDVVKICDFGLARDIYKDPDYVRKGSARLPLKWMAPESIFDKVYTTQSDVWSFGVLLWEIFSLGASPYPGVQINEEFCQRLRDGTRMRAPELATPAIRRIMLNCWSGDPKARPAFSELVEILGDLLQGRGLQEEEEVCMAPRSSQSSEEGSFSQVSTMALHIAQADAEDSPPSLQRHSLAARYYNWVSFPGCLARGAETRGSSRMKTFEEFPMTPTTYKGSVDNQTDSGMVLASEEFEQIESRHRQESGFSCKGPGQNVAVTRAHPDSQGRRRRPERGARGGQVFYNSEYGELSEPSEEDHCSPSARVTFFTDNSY

[11] = molecular target: T3, Mast/stem cell growth factor receptor Kit; test: Inhibition of recombinant human N-terminal GST/His6-tagged c-KIT (T544 to V976 residues) expressed in sf9 cells assessed as equivalents of test compound required to show 50% inhibition using Poly(Glu,Tyr) 4:1 as substrate after 60 mins in presence of [gamma33P]-ATP by scintillation counting method; in short: as §1
[12] = Cytotoxicity against human PBMC assessed as cell viability at 80 uM after 24 hrs by MTT assay relative to control; assay type: cell-based; details: read-out: Activity; in short: as §3
MIA PaCa-2 [13] = test: Cell cycle arrest in human MIAPaCa2 cells at 1 to 1000 nM after 24 hrs by propidium iodide staining based FACS analysis; assay type: functional
In short: (§4)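 Cells (1 × 10^6) seeded, incubated overnight, then exposed 24 h at 37 °C and 5% CO2 to increasing concentrations of compound (100 nM axitinib as VEGFR-2 control). Fixed in cold 70% ethanol, stained with propidium iodide for 30 min. DNA content read by flow cytometry, 10,000 gated events per sample. Sub-G1 fraction taken as apoptosis. Three independent experiments.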

[14] = molecular target: T5, Vascular endothelial growth factor receptor 1 (Homo sapiens, UniProt P17948); test: Inhibition of recombinant human N-terminal GST-tagged VEGFR1 (K784 to I1338 residues) expressed in sf9 cells using Poly(Glu,Tyr) 4:1 as substrate after 60 mins in presence of [gamma33P]-ATP by scintillation counting method; in short: as §1
T5 sequence (P17948 whole entry, the tested form may be a part): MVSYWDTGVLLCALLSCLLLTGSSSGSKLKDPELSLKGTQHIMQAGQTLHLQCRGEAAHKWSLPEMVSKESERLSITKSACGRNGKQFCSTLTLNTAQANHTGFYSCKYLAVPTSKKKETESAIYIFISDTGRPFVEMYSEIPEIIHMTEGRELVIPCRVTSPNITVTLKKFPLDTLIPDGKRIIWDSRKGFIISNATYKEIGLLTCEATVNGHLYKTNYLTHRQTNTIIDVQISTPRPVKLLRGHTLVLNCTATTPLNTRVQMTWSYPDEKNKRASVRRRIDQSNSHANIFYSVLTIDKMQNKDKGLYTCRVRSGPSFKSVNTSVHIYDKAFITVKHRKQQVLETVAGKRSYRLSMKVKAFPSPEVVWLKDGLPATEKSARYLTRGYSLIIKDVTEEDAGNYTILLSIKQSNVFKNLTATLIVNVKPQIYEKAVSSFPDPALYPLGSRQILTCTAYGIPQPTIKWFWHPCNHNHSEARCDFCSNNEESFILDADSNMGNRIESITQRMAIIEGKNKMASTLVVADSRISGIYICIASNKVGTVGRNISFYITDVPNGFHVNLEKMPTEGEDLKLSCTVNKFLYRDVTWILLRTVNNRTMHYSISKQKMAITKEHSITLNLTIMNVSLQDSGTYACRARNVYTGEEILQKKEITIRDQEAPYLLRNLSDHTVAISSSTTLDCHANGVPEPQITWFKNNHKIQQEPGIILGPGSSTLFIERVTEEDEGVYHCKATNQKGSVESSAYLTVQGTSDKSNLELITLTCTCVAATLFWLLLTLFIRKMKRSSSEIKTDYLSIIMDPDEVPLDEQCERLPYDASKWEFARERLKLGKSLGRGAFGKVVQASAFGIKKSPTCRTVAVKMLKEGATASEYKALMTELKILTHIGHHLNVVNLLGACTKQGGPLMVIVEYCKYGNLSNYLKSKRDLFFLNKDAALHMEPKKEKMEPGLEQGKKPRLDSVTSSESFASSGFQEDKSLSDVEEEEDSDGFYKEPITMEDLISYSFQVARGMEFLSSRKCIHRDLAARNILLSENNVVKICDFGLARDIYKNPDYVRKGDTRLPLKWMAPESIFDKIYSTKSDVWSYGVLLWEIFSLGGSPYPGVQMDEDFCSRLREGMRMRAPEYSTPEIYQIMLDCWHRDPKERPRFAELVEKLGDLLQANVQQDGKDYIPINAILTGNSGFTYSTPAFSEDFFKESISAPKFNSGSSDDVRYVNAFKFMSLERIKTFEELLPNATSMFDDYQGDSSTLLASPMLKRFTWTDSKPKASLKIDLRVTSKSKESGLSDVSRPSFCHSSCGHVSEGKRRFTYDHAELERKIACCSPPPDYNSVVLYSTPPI

CCRF-CEM [15] = test: Cytotoxicity against human CCRF-CEM cells assessed as reduction in cell viability after 24 hrs by MTT assay; assay type: functional, cell-based; in short: as §3
[16] = molecular target: T1, Vascular endothelial growth factor receptor 2; test: Inhibition of recombinant human N-terminal GST-tagged VEGFR2 (D807 to V1356 residues) expressed in sf9 cells using Poly(Glu,Tyr) 4:1 as substrate after 60 mins in presence of [gamma33P]-ATP by scintillation counting method; in short: as §1
[17] = molecular target: T5, Vascular endothelial growth factor receptor 1; test: Inhibition of recombinant human N-terminal GST-tagged VEGFR1 (K784 to I1338 residues) expressed in sf9 cells assessed as equivalents of test compound required to show 50% inhibition using Poly(Glu,Tyr) 4:1 as substrate after 60 mins in presence of [gamma33P]-ATP by scintillation counting method; in short: as §1
Jurkat [18] = test: Cytotoxicity against human Jurkat cells assessed as reduction in cell viability after 24 hrs by MTT assay; assay type: functional, cell-based; in short: as §3
[19] = Selectivity index, ratio of IC50 for human PBMC to IC50 for human Jurkat cells; assay type: toxicity; details: PBMC versus Jurkat cells, read-out: Ratio IC50; in short: as §2
CCRF-CEM [20] = test: Cell cycle arrest in human CCRF-CEM cells assessed as accumulation at sub-G1 phase after 24 hrs by propidium iodide staining based FACS analysis; assay type: functional; in short: as §4
[21] = Selectivity index, ratio of IC50 for human PBMC to IC50 for human CEM/ADR5000 cells; assay type: toxicity; details: PBMC versus CEM/ADR5000 cells, read-out: Ratio IC50; in short: as §2
[22] = molecular target: T4, Vascular endothelial growth factor receptor 3; test: Inhibition of recombinant human N-terminal GST/His6-tagged VEGFR3 (N799 to R1298 residues) expressed in sf9 cells assessed as equivalents of test compound required to show 50% inhibition using Poly(Glu,Tyr) 4:1 as substrate after 60 mins in presence of [gamma33P]-ATP by scintillation counting method; in short: as §1
MIA PaCa-2 [23] = test: Cell cycle arrest in human MIAPaCa2 cells assessed as accumulation at sub-G1 phase after 24 hrs by propidium iodide staining based FACS analysis; assay type: functional; in short: as §4
[24] = Selectivity index, ratio of IC50 for human PBMC to IC50 for human MIAPaCa2 cells; assay type: toxicity; details: PBMC versus MIAPaCa2 cells, read-out: Ratio IC50; in short: as §2
ADR5000 cell line [25] = test: Cell cycle arrest in human CEM/ADR5000 cells assessed as accumulation at sub-G1 phase after 24 hrs by propidium iodide staining based FACS analysis; assay type: functional; in short: as §4
MIA PaCa-2 [26] = test: Cell cycle arrest in human MIAPaCa2 cells assessed as accumulation at S phase at 1 nM after 24 hrs by propidium iodide staining based FACS analysis; assay type: functional; in short: as §4
Jurkat [27] = test: Cell cycle arrest in human Jurkat cells assessed as accumulation at sub-G1 phase after 24 hrs by propidium iodide staining based FACS analysis; assay type: functional; in short: as §4
A549 [28] = test: Cell cycle arrest in human A549 cells assessed as accumulation at sub-G1 phase after 24 hrs by propidium iodide staining based FACS analysis; assay type: functional; in short: as §4
Jurkat [29] = test: Cell cycle arrest in human Jurkat cells at 100 nM after 24 hrs by propidium iodide staining based FACS analysis; assay type: functional
In short: (§5)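 Cells (1 × 10^6) seeded in 12-well plates and held overnight, then exposed to increasing concentrations of test compound or 100 nM axitinib (VEGFR-2 inhibition control) for 24 h at 37 °C, 5% CO2. Fixed in cold 70% ethanol, stained with propidium iodide for 30 min, DNA content read by flow cytometry on 10,000 gated events; three independent experiments, means ± SD.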

ADR5000 cell line [30] = test: Cell cycle arrest in human CEM/ADR5000 cells at 100 nM after 24 hrs by propidium iodide staining based FACS analysis; assay type: functional; in short: as §5
MIA PaCa-2 [31] = test: Cell cycle arrest in human MIAPaCa2 cells at 100 nM after 24 hrs by propidium iodide staining based FACS analysis; assay type: functional; in short: as §5
A549 [32] = test: Cell cycle arrest in human A549 cells at 100 nM after 24 hrs by propidium iodide staining based FACS analysis; assay type: functional; in short: as §5
CCRF-CEM [33] = test: Cell cycle arrest in human CCRF-CEM cells at 100 nM after 24 hrs by propidium iodide staining based FACS analysis; assay type: functional; in short: as §5

| Structure (SMILES) | Activity [1] [equiv] | Activity [2] [equiv] | selectivity ratio [3] | IC50 (MIA PaCa-2 [4]) [nM] | IC50 (A549 [5]) [nM] | IC50 (ADR5000 cell line [6]) [nM] | IC50 [7] [nM] | IC50 (PBMC) [nM] | selectivity ratio [8] | IC50 [9] [nM] | IC50 [10] [nM] | Activity [11] [equiv] | IC50 [14] [nM] | IC50 (CCRF-CEM [15]) [nM] | IC50 [16] [nM] | Activity [17] [equiv] | IC50 (Jurkat [18]) [nM] | selectivity ratio [19] | also measured |
| --- | --- | --- | --- | --- | --- | --- | --- | --- | --- | --- | --- | --- | --- | --- | --- | --- | --- | --- | --- |
| C[C@@H]1CN(C(=O)CCCC(=O)N2C[C@@H](C)c3c2cc(O)c2ccccc32)c2cc(O)c3ccccc3c21 | 143 | 360 | > 120 | > 10000 | 663 | > 10000 | 8300 | > 80000 | > 439 | 540 | > 10000 | 643 | 2100 | 182 | 330 | 511 | 660 | > 121 | viability at 24 h, 80 µM [12]: 80%; Activity (MIA PaCa-2 [13]): inactive |
| O=C(CCCC(=O)N1C[C@@H](CCl)c2c1cc(O)c1ccccc21)N1C[C@@H](CCl)c2c1cc(O)c1ccccc21 | 230 | 457 | 741 | 14.1 | 2.7 | 6.9 | 3000 | 2000 | 2220 | 685 | 4200 | 233 | 1270 | 0.9 | 530 | 283 | 1.4 | 1430 | Activity (CCRF-CEM [20]): Dose-dependent effect; selectivity ratio [21]: 290; Activity [22]: 894 equiv; Activity (MIA PaCa-2 [23]): Dose-dependent effect; inhibition [7]: Dose-dependent effect; inhibition [9]: Dose-dependent effect; selectivity ratio [24]: 142; inhibition [10]: Dose-dependent effect; Activity (ADR5000 cell line [25]): Dose-dependent effect; Activity (MIA PaCa-2 [26]): Active; Activity (Jurkat [27]): Dose-dependent effect; inhibition [14]: Dose-dependent effect; Activity (A549 [28]): Dose-dependent effect; inhibition [16]: Dose-dependent effect |
| CNC(=O)c1ccccc1Sc1ccc2c(/C=C/c3ccccn3)n[nH]c2c1 | – | – | – | – | – | – | – | – | – | – | – | – | – | – | – | – | – | – | Activity (Jurkat [29]): Active; Activity (ADR5000 cell line [30]): Active; Activity (MIA PaCa-2 [31]): Active; Activity (A549 [32]): Active; Activity (CCRF-CEM [33]): Active |

Reference: ChEMBL document CHEMBL4371099, “Bifunctional Duocarmycin Analogues as Inhibitors of Protein Tyrosine Kinases” (J Nat Prod, 2019)
